Legend:
Type in all cases: functional, cell-based
[1] = target: T1, Adenosine receptor A1 (Homo sapiens) (UniProt P30542); experiment: Percentage of response to 10 uM of PD-81723 on CHO cells expressing the cloned human A1-adenosine receptor at 0.1 uM
T1 sequence (whole entry): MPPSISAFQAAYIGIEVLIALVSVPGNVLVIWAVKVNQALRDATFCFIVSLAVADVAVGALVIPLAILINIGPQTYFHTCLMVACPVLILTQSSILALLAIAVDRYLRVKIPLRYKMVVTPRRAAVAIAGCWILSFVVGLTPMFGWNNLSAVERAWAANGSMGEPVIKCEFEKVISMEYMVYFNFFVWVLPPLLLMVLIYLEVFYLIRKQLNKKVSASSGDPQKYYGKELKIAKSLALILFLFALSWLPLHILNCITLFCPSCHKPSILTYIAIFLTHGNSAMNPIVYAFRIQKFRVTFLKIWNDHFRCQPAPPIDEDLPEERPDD
How it was run: (§1)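 CHO cells stably expressing recombinant human A1 receptors (~8000 fmol/mg protein), thawed from low-passage frozen stocks, grown to confluence over 48–72 h in Ham's F-12 with 10% FBS and G-418. Test compound incubated 6 min at 36 °C with 0.05–0.1 nM CPA. Reaction stopped with HCl (final 50 mM). cAMP in acid extracts measured by radioimmunoassay. Reduction normalized to the response to 10 μM PD 81,723.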

[2] = target: T1, Adenosine receptor A1 (Homo sapiens); experiment: Percentage of response to 10 uM of PD-81723 on CHO cells expressing the cloned human A1-adenosine receptor at 1 uM concentration; how it was run: as §1
[3] = target: T1, Adenosine receptor A1 (Homo sapiens); experiment: Percentage of response to 10 uM of PD-81723 on CHO cells expressing the cloned human A1-adenosine receptor at 10 uM concentration; how it was run: as §1
[4] = target: T1, Adenosine receptor A1 (Homo sapiens); experiment: Percent response to 10 uM PD-81723 on CHO cells expressing human A1-adenosine receptor at 0.1 uM; An increase of cAmp content of cells; how it was run: as §1
[5] = target: T1, Adenosine receptor A1 (Homo sapiens); experiment: Percentage of response to 10 uM of PD-81723 on CHO cells expressing the cloned human A1-adenosine receptor at 10 uM; An increase of cAmp content of cells; how it was run: as §1
[6] = target: T1, Adenosine receptor A1 (Homo sapiens); experiment: Percentage of response to 10 uM of PD-81723 on CHO cells expressing the cloned human A1-adenosine receptor at 1 uM; An increase of cAmp content of cells; how it was run: as §1
[7] = target: T1, Adenosine receptor A1 (Homo sapiens); experiment: The compound was tested for its percentage of response to 10 uM of PD-81723 on CHO cells expressing the cloned human A1-adenosine receptor at 0.1 uM concentration; change of less than 5% of allosteric enhancement; how it was run: as §1
[8] = target: T1, Adenosine receptor A1 (Homo sapiens); experiment: The compound was tested for its percentage of response to 10 uM of PD-81723 on CHO cells expressing the cloned human A1-adenosine receptor at 10 uM; how it was run: as §1
[9] = target: T1, Adenosine receptor A1 (Homo sapiens); experiment: The compound was tested for its percentage of response to 10 uM of PD-81723 on CHO cells expressing the cloned human A1-adenosine receptor at 1 uM; how it was run: as §1
[10] = target: T1, Adenosine receptor A1 (Homo sapiens); experiment: The compound was tested for its percentage of response to 10 uM of PD-81723 on CHO cells expressing the cloned human A1-adenosine receptor at 1 uM concentration; change of less than 5% of allosteric enhancement.; how it was run: as §1
[11] = target: T1, Adenosine receptor A1 (Homo sapiens); experiment: Percentage of response to 10 uM of PD-81723 on CHO cells expressing the cloned human A1-adenosine receptor at 0.1 uM concentration; how it was run: as §1
[12] = target: T1, Adenosine receptor A1 (Homo sapiens); experiment: The compound was tested for its percentage of response to 10 uM of PD-81723 on CHO cells expressing the cloned human A1-adenosine receptor at 0.1 uM; An increase of cAmp content of cells; how it was run: as §1
[13] = target: T1, Adenosine receptor A1 (Homo sapiens); experiment: The compound was tested for its percentage of response to 10 uM of PD-81723 on CHO cells expressing the cloned human A1-adenosine receptor at 10 uM; An increase of cAmp content of cells; how it was run: as §1
[14] = target: T1, Adenosine receptor A1 (Homo sapiens); experiment: The compound was tested for its percentage of response to 10 uM of PD-81723 on CHO cells expressing the cloned human A1-adenosine receptor at 10 uM concentration; change of less than 5% of allosteric enhancement.; how it was run: as §1
[15] = target: T1, Adenosine receptor A1 (Homo sapiens); experiment: The compound was tested for its percentage of response to 10 uM of PD-81723 on CHO cells expressing the cloned human A1-adenosine receptor at 1 uM; change of less than 5% of allosteric enhancement.; how it was run: as §1
[16] = target: T1, Adenosine receptor A1 (Homo sapiens); experiment: The compound was tested for its percentage of response to 10 uM of PD-81723 on CHO cells expressing the cloned human A1-adenosine receptor at 10 uM concentration; An increase of cAmp content of cells; how it was run: as §1
[17] = target: T1, Adenosine receptor A1 (Homo sapiens); experiment: The compound was tested for its percentage of response to 10 uM of PD-81723 on CHO cells expressing the cloned human A1-adenosine receptor at 0.1 uM concentration; An increase of cAmp content of cells; how it was run: as §1
[18] = target: T1, Adenosine receptor A1 (Homo sapiens); experiment: The compound was tested for its percentage of response to 10 uM of PD-81723 on CHO cells expressing the cloned human A1-adenosine receptor at 0.1; change of less than 5% of allosteric enhancement.; how it was run: as §1
[19] = target: T1, Adenosine receptor A1 (Homo sapiens); experiment: The compound was tested for its percentage of response to 10 uM of PD-81723 on CHO cells expressing the cloned human A1-adenosine receptor at 10 uM; change of less than 5% of allosteric enhancement.; how it was run: as §1
[20] = target: T1, Adenosine receptor A1 (Homo sapiens); experiment: The compound was tested for its percentage of response to 10 uM of PD-81723 on CHO cells expressing the cloned human A1-adenosine receptor at 0.1 uM concentration; change of less than 5% of allosteric enhancement.; how it was run: as §1

Row | SMILES | Response [2] [%] | Response [3] [%] | Response [11] [%] | also measured
1 | COc1ccc(C(=O)c2c(N)sc3c2CCC3)cc1 | 43 | 42 | – | Response [1]: < 5%
2 | Cc1ccc(S(=O)(=O)N2CCc3c(sc(N)c3C(=O)c3ccccc3)C2)cc1 | – | – | – | Response [4]: Increased cAMP; Response [5]: Increased cAMP; Response [6]: Increased cAMP
3 | Cc1sc(N)c(C(=O)c2ccccc2)c1C | – | 19 | – | Response [7]: < 5%; Response [6]: Increased cAMP
4 | Nc1sc2c(c1C(=O)c1ccc(Cl)cc1)CCN(CCc1ccc([N+](=O)[O-])cc1)C2 | – | – | – | Response [8]: 31%; Response [4]: Increased cAMP; Response [9]: 13%; Response [5]: Increased cAMP; Response [6]: Increased cAMP
5 | Nc1sc2c(c1C(=O)c1ccc(-c3ccccc3)cc1)CCNC2 | – | – | – | Response [1]: < 5%; Response [10]: < 5%; Response [5]: Increased cAMP
6 | Nc1sc2c(c1C(=O)c1ccccc1)CCNC2 | 9 | 12 | – | Response [1]: < 5%
7 | Nc1sc2c(c1C(=O)c1ccc(F)cc1)CCCC2 | 43 | 83 | – | Response [1]: < 5%
8 | Nc1sc2c(c1C(=O)c1ccc(Br)cc1)CCCC2 | 67 | 67 | 50 | –
9 | Nc1sc2c(c1C(=O)c1cccc(C(F)(F)F)c1)CCN(CCCc1ccccc1)C2 | 7 | 22 | – | Response [1]: < 5%
10 | Nc1sccc1C(=O)c1ccccc1 | 26 | 28 | 51 | –
11 | COc1ccc(C(=O)c2c(N)sc3c2CCCCC3)cc1 | 54 | 36 | – | Response [1]: < 5%
12 | CCOC(=O)CN1CCc2c(sc(N)c2C(=O)c2ccc(Cl)cc2)C1 | – | – | 10 | Response [5]: Increased cAMP; Response [6]: Increased cAMP
13 | Cc1sc(N)c(C(=O)c2ccc(Cl)cc2)c1C | 52 | 92 | 30 | –
14 | Nc1sc2c(c1C(=O)c1ccc(Cl)cc1)CCNC2 | 12 | 9 | 15 | –
15 | Nc1sc2c(c1C(=O)c1ccc(Cl)cc1)CCN(CCc1ccccc1)C2 | 32 | – | 58 | Response [5]: Increased cAMP
16 | Nc1sc2c(c1C(=O)c1ccc(F)cc1)CCN(C(=O)OCc1ccccc1)C2 | – | – | – | Response [1]: < 5%; Response [5]: Increased cAMP; Response [6]: Increased cAMP
17 | Nc1sc2c(c1C(=O)c1ccccc1)CCN(C(=O)OCc1ccccc1)C2 | – | – | – | Response [4]: Increased cAMP; Response [5]: Increased cAMP; Response [6]: Increased cAMP
18 | Nc1sc2c(c1C(=O)c1ccc(Br)cc1)CCN(C(=O)OCc1ccccc1)C2 | – | – | – | Response [12]: Increased cAMP; Response [13]: Increased cAMP; Response [6]: Increased cAMP
19 | Nc1sc2c(c1C(=O)c1ccc(Cl)cc1)CCC2 | – | – | – | Response [14]: < 5%; Response [15]: < 5%; Response [4]: Increased cAMP
20 | Nc1sc2c(c1C(=O)c1cccc(C(F)(F)F)c1)CCN(CCc1ccccc1)C2 | – | – | – | Response [1]: < 5%; Response [10]: < 5%; Response [16]: Increased cAMP
21 | Nc1sc2c(c1C(=O)c1ccccc1)CCCCC2 | 29 | 54 | – | Response [17]: Increased cAMP
22 | COc1ccc(C(=O)c2c(N)sc3c2CCCC3)cc1 | 44 | 71 | – | Response [1]: < 5%
23 | Nc1sc2c(c1C(=O)c1ccc(-c3ccccc3)cc1)CCN(C(=O)OCc1ccccc1)C2 | 6 | – | 14 | Response [14]: < 5%

Row | SMILES | Response [2] [%] | Response [3] [%] | Response [11] [%] | also measured
24 | Nc1sc2c(c1C(=O)c1ccc(Cl)cc1)CCN(C(=O)OCc1ccccc1)C2 | – | – | – | Response [18]: < 5%; Response [5]: Increased cAMP; Response [6]: Increased cAMP
25 | Nc1sc2c(c1C(=O)c1ccc(Cl)cc1)CCN(Cc1ccccc1)C2 | – | – | – | Response [1]: < 5%; Response [5]: Increased cAMP; Response [6]: Increased cAMP
26 | Nc1sccc1C(=O)c1ccc(Cl)cc1 | 8 | 25 | 7 | –
27 | Nc1sc2c(c1C(=O)c1ccc(I)cc1)CCC2 | – | – | – | Response [4]: Increased cAMP; Response [19]: < 5%; Response [6]: Increased cAMP
28 | CCOC(=O)CN1CCc2c(sc(N)c2C(=O)c2ccccc2)C1 | – | – | – | Response [4]: Increased cAMP; Response [5]: Increased cAMP; Response [6]: Increased cAMP
29 | Nc1sc2c(c1C(=O)c1ccc(F)cc1)CCCCC2 | 36 | 61 | 26 | –
30 | Nc1sc2c(c1C(=O)c1ccc(Br)cc1)CCC2 | 53 | 72 | 31 | –
31 | Nc1sc2c(c1C(=O)c1ccccc1)SCC2 | – | 68 | – | Response [17]: Increased cAMP; Response [10]: < 5%
32 | Nc1sc2c(c1C(=O)c1ccc(F)cc1)CCC2 | 43 | 65 | – | Response [1]: < 5%
33 | Nc1sc2c(c1C(=O)c1ccccc1)CCCC2 | 48 | 77 | 16 | –
34 | Nc1sc2c(c1C(=O)c1ccc(I)cc1)CCNC2 | – | – | – | Response [14]: < 5%; Response [1]: < 5%; Response [10]: < 5%
35 | Nc1sc2c(c1C(=O)c1ccc(-c3ccccc3)cc1)CCCC2 | 79 | 68 | 14 | –
36 | Nc1sc2c(c1C(=O)c1ccc(Cl)cc1)CCCC2 | 58 | 86 | 57 | –
37 | Nc1sc2c(c1C(=O)c1ccc(I)cc1)CCN(C(=O)OCc1ccccc1)C2 | – | – | – | Response [14]: < 5%; Response [1]: < 5%; Response [10]: < 5%
38 | Nc1sc2c(c1C(=O)c1ccc(Cl)cc1)CCCCCC2 | 39 | 68 | 24 | –
39 | Nc1sc2c(c1C(=O)c1ccccc1)CCN(CCc1ccc([N+](=O)[O-])cc1)C2 | 13 | 31 | – | Response [4]: Increased cAMP
40 | Nc1sc2c(c1C(=O)c1ccccc1)CCC2 | 29 | 82 | 35 | –
41 | Nc1sc2c(c1C(=O)c1ccc(Br)cc1)CCNC2 | – | – | – | Response [14]: < 5%; Response [10]: < 5%; Response [20]: < 5%
42 | Nc1sc2c(c1C(=O)c1ccc(Cl)cc1)CCCCC2 | 42 | 72 | 25 | –
43 | Cc1sc(N)c(C(=O)c2cccc(C(F)(F)F)c2)c1C | 40 | 100 | 13 | –
44 | Nc1sc2c(c1C(=O)c1ccc(Cl)cc1)CCN(CCCc1ccccc1)C2 | 15 | 31 | 8 | –
45 | Nc1sc2c(c1C(=O)c1cccc(C(F)(F)F)c1)CCN(Cc1ccccc1)C2 | 41 | 85 | 18 | –

Source: ChEMBL document CHEMBL1133137, “Synthesis and biological effects of a new series of 2-amino-3-benzoylthiophenes as allosteric enhancers of A1-adenosine receptor” (Bioorg Med Chem Lett, 2000)
